Measured values: ChEMBL document CHEMBL4364322, “Protective effect of piceatannol and bioactive stilbene derivatives against hypoxia-induced toxicity in H9c2 cardiomyocytes and structural elucidation as 5-LOX inhibitors” (Eur J Med Chem, 2019)
pIC50: −log10 of the molar value. Values belong to the compound of their own block, whether it stands above or below them. Calls of active or inactive are those of the source. The calls are words filed in the database; no cut-off is given here.

Key:
[1] = biological target: T1, Polyunsaturated fatty acid 5-lipoxygenase (Homo sapiens, UniProt P09917); experiment: Inhibition of 5-LOX in human PMNL cells assessed as A23187-stimulated LTB4 production preincubated for 15 mins followed by A23187 addition and measured after 10 mins by HPLC analysis; assay type: cell-based
T1 sequence (P09917 whole entry): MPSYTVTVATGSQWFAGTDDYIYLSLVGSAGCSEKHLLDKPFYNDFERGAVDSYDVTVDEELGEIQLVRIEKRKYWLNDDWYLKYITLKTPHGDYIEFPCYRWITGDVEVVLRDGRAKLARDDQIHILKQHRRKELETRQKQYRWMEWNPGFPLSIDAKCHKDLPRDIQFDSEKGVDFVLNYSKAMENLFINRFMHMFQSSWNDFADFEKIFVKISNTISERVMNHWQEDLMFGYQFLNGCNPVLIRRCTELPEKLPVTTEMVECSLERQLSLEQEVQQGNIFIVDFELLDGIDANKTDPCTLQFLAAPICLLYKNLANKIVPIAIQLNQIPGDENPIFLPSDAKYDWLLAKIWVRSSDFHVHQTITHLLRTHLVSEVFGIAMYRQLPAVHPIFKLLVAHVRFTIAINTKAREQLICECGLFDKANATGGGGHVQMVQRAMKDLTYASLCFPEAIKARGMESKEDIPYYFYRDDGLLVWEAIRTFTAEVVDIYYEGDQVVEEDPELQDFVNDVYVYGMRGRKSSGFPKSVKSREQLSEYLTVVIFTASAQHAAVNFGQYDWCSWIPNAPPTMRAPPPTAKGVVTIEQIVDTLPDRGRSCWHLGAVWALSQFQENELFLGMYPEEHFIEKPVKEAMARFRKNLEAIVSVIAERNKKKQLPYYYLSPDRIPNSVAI
Summary of the method: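 Human PMNL (5×10^6 in 1 ml PBS with 1 mg/ml glucose and 1 mM CaCl2) were preincubated with compound 15 min at 37 °C. 2.5 µM A23187 was added for 10 min at 37 °C, and the reaction was stopped with methanol. 5-LOX products were analysed by HPLC.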

H9c2 [2] = experiment: Cytoprotective activity against hypoxia-induced apoptosis in rat H9c2 cells assessed as early apoptotic cells at 2 uM preincubated for 18 hrs followed by incubated in hypoxia for 48 hrs by annexin V based flow cytometry (reference value: 60 %); assay type: functional
Summary of the method: (§1)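 H9c2 cells were pretreated 18 h at 2 µM, then grown under normoxia or hypoxia. Apoptotic cells were detected by flow cytometry with fluorescein-annexin V staining. The read-out is % annexin V-positive cells.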

[3] = biological target: T1, Polyunsaturated fatty acid 5-lipoxygenase; experiment: Inhibition of human 5-LOX expressed in Escherichia coli BL21 using arachidonic acid as substrate preincubated for 15 mins followed by substrate addition by HPLC analysis
Summary of the method: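 Human recombinant 5-LOX was expressed in E. coli BL21 (pT3-5LO) and purified. Enzyme (0.5 µg) in PBS/EDTA was preincubated with compound 15 min at 4 °C, then warmed 30 s at 37 °C. The reaction was started with 2 mM CaCl2 plus 20 µM arachidonic acid and run 10 min at 37 °C. Products were analysed by HPLC.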

H9c2 [4] = experiment: Cytoprotective activity against hypoxia-induced toxicity rat H9c2 cells assessed as increase in cell viability at 80 nM preincubated for 18 hrs followed by incubated in hypoxia for 48 hrs by MTT assay; assay type: functional
Summary of the method: (§2)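 10^4 H9c2 cells were seeded and grown 24 h at 37 °C. Compound (80 nM–20 µM) was added either 18 h before or just before 48 h hypoxia in a sealed humidified chamber (5% CO2, 95% N2). Viability was measured by MTT for about 2 h, with formazan dissolved in HCl/isopropanol and read at 570 nm. Results are % of corresponding control, triplicates.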

H9c2 [5] = experiment: Antioxidant activity in rat H9c2 cells assessed as reduction in hypoxia-induced NO release at 80 nM to 2 uM preincubated for 18 hrs followed by incubated in hypoxia for 48 hrs by griess assay; assay type: functional, cell-based
Summary of the method: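 10^4 H9c2 cells were pretreated 18 h at 37 °C with 80 nM or 2 µM, then held 48 h in a hypoxic chamber. Supernatant nitrite was measured with Griess reagent (0.5% sulfanilamide, 2.5% H3PO4, 0.05% naphthylethylene diamine) for 10 min at RT. Absorbance was read at 550 nm against a sodium nitrite standard curve.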

H9c2 [6] = experiment: Cytoprotective activity against hypoxia-induced toxicity rat H9c2 cells assessed as increase in cell viability at 80 nM to 7 uM incubated for 18 hrs in hypoxia measured after 48 hrs by MTT assay; assay type: functional; summary of the method: as §2
H9c2 [7] = experiment: Antioxidant activity in rat H9c2 cells assessed as increase in hypoxia-induced reduction of MnSOD expression at 2 uM preincubated for 18 hrs followed by incubated in hypoxia for 48 hrs by Western blot analysis; assay type: functional, cell-based
Summary of the method: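 H9c2 cells were pretreated 18 h at 80 nM or 2 µM, then held 48 h under hypoxia. Lysates were made in RIPA buffer with protease inhibitors and DTT, and 80 µg protein was run on 12% SDS-PAGE. Blots were probed overnight at 4 °C with anti-MnSOD, with GAPDH as internal standard. Detection was by ECL and bands were quantified by densitometry.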

H9c2 [8] = experiment: Cytoprotective activity against hypoxia-induced apoptosis in rat H9c2 cells assessed as early apoptotic cells at 2 uM preincubated for 18 hrs followed by incubated in hypoxia for 48 hrs by annexin V based flow cytometry; assay type: functional, cell-based; summary of the method: as §1
H9c2 [9] = experiment: Antioxidant activity in rat H9c2 cells assessed as hypoxia-induced RO production at 2 uM preincubated for 18 hrs followed by incubated in hypoxia for 48 hrs by DCFH-DA staining-based flow cytometric analysis( Rvb = 45 %); assay type: functional
H9c2 [10] = experiment: Cytoprotective activity against hypoxia-induced toxicity rat H9c2 cells assessed as cell death at 20 uM incubated for 18 hrs in hypoxia measured after 48 hrs by MTT assay
H9c2 [11] = experiment: Antioxidant activity in rat H9c2 cells assessed as reduction in hypoxia-induced lipid peroxidation by measuring TBARS level preincubated for 18 hrs followed by incubated in hypoxia for 48 hrs by spectrophotometry; assay type: functional, cell-based
Summary of the method: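 10^4 H9c2 cells were pretreated 18 h with 80 nM or 2 µM, then held 48 h under hypoxia. Cells were lysed in modified RIPA buffer. Lysates were mixed with 20% acetic acid (pH 3.5) and 0.78% thiobarbituric acid, heated at 95 °C for 45 min, and centrifuged. A532 was read and expressed as TBARS per µg protein. Triplicate measurements, duplicate experiments.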

H9c2 [12] = experiment: Cytoprotective activity against hypoxia-induced toxicity rat H9c2 cells assessed as cell death at 20 uM preincubated for 18 hrs followed by incubated in hypoxia for 48 hrs by MTT assay
H9c2 [13] = experiment: Cytoprotective activity against hypoxia-induced toxicity rat H9c2 cells assessed as increase in cell viability at 80 nM to 7 uM preincubated for 18 hrs followed by incubated in hypoxia for 48 hrs by MTT assay; assay type: functional; summary of the method: as §2
[14] = biological target: T2, Polyunsaturated fatty acid 5-lipoxygenase (Homo sapiens) (UniProt P09917); experiment: Residual activity of human 5-LOX expressed in Escherichia coli BL21 using arachidonic acid as substrate at 10 uM preincubated for 15 mins followed by substrate addition by HPLC analysis relative to control
T2 sequence (whole entry): T1 sequence (P09917 whole entry)

SMILES: Oc1cc(O)cc(/C=C/c2ccc(O)c(O)c2)c1 [PICEATANNOL]
Activity (H9c2 [5]): Active
pIC50 [1]: 6.62
Activity (H9c2 [6]): Active
Activity (H9c2 [7]): Active
pIC50 [3]: 5.96
Activity (H9c2 [8]): inactive
Activity (H9c2 [9]): 38%
cell death (H9c2 [10]): 80%
Activity (H9c2 [11]): Dose-dependent effect
cell death (H9c2 [12]): 80%
Activity (H9c2 [13]): Active

SMILES: COc1ccc(/C=C/c2cc(OC)cc(OC)c2)cc1 [TRISMETHOXYRESVERATROL]
pIC50 [1]: 6.12
pIC50 [3]: 5.44
Activity (H9c2 [4]): 25 - 35%

SMILES: CC(c1cc2ccccc2s1)N(O)C(N)=O (configuration not stated)
Activity (H9c2 [8]): inactive

SMILES: Oc1ccc(/C=C/c2cc(O)cc(O)c2)cc1 [RESVERATROL]
Activity (H9c2 [5]): Active
pIC50 [1]: 5.31
residual activity [14]: 63.4%
Activity (H9c2 [6]): 95%
Activity (H9c2 [7]): Active
cell death (H9c2 [10]): 80%
Activity (H9c2 [11]): Dose-dependent effect
cell death (H9c2 [12]): 80%
Activity (H9c2 [13]): 95%

SMILES: COc1cc(/C=C/c2ccc(OC)c(O)c2)cc(OC)c1
pIC50 [1]: 5.26
pIC50 [3]: 5.26
Activity (H9c2 [4]): 25 - 35%

The next lines start with results.

pIC50 [1]: 6.28
pIC50 [3]: 5.41
SMILES: COc1cc(/C=C/c2ccc(O)cc2)cc(OC)c1 [PTEROSTILBENE]
Activity (H9c2 [2]): 25%
Activity (H9c2 [4]): 25 - 35%

pIC50 [1]: 7.30
pIC50 [3]: 6.49
SMILES: COc1cc(/C=C/c2ccc(O)c(O)c2)cc(OC)c1
Activity (H9c2 [4]): 25 - 35%

pIC50 [1]: 7.15
pIC50 [3]: 6.11
SMILES: COc1cc(/C=C/c2ccc(O)c(OC)c2)cc(OC)c1
Activity (H9c2 [4]): 25 - 35%
